In ChEMBL document CHEMBL1147842, “Novel 1,4-benzodiazepine derivatives with antiproliferative properties on tumor cell lines” (Bioorg Med Chem Lett, 2007):
pIC50: −log10 of the molar value. Active and inactive are the calls of the source. The calls are words filed in the database; no cut-off is given here.

Key:
Assay type in all cases: functional, cell-based
[1] = (§1) Antiproliferative activity against v-Src transformed mouse NIH 3T3 fibroblast after 72 hrs; conditions: NIH3T3, 72 h
Summary of the method: (§2)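 NIH 3T3/v-Src fibroblasts seeded at 10⁵/well, left overnight at 37°C in 5% CO₂. Compound exposure 0–150 μM for 72 h. Cells then washed in PBS, trypsinised and counted in a particle counter. Means of at least two independent experiments run in duplicate. IC₅₀ taken from a sigmoidal dose-response fit.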

HeLa = experiment: Cytotoxicity against human HeLa cells after 72 hrs by WST-1 colorimetric test
Summary of the method: (§3)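 WST-1 colorimetric readout, based on cleavage by mitochondrial dehydrogenases. A2058 (4000 cells/well) or HeLa (3000 cells/well) left overnight at 37°C in 5% CO₂, then exposed to compounds at 0–150 μM for 72 h. WST-1 added for 2 h, absorbance at 450 nm read against a background control. Means of at least two independent experiments in triplicate.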

A2058 = experiment: Cytotoxicity against human A2058 cells after 72 hrs by WST-1 colorimetric test; conditions: for pIC50: A2058, 72 h; summary of the method: as §3
NIH3T3 [2] = experiment: as §1; summary of the method: as §2
NIH3T3 [3] = experiment: Antiproliferative activity against v-Src transformed mouse NIH 3T3 fibroblast at 150 uM after 72 hrs; summary of the method: as §2

| SMILES | pIC50 [1] | pIC50 (HeLa) | pIC50 (A2058) | Activity (NIH3T3 [2]) | Activity (HeLa) | Activity (A2058) | Activity (NIH3T3 [3]) |
| --- | --- | --- | --- | --- | --- | --- | --- |
| C[C@@H]1N=C(c2ccccc2)c2ccccc2N(Cc2ccc(OP(=O)(O)O)cc2)C1=O | 4.44 | 4.67 | 4.54 |  |  |  |  |
| C[C@@H]1N=C(c2ccccc2)c2ccccc2N(Cc2ccc(CP(=O)(O)O)cc2)C1=O |  |  |  | inactive | inactive | inactive |  |
| C[C@@H]1N=C(c2ccccc2)c2ccccc2NC1=O |  |  |  |  | inactive | inactive | inactive |
| NCCCC[C@@H]1N=C(c2ccccc2)c2ccccc2N(Cc2ccc(CP(=O)(O)O)cc2)C1=O |  |  |  | inactive | inactive | inactive |  |
| C[C@@H]1N=C(c2ccccc2)c2ccccc2N(Cc2ccc(OP(=O)(O)OCc3ccccc3)cc2)C1=O | 4.31 | 4.39 | 4.21 |  |  |  |  |
| CN1C(=O)CN=C(c2ccc(Cl)cc2)c2cc(Cl)ccc21 [RO-54864] | 4.50 | ≤ 4.00 | ≤ 4.00 |  |  |  |  |
| NCCCC[C@@H]1N=C(c2ccccc2)c2ccccc2N(Cc2ccc(OP(=O)(O)O)cc2)C1=O | ≤ 4.10 | ≤ 4.10 | 4.47 |  |  |  |  |
| C[C@@H]1N=C(c2ccccc2)c2ccccc2N(Cc2ccc(O)cc2)C1=O | 4.41 | 4.53 | 4.57 |  |  |  |  |
